Experimental data from ChEMBL document CHEMBL1134792, “Antimitotic antitumor agents: synthesis, structure-activity relationships, and biological characterization of N-aryl-N'-(2-chloroethyl)ureas as new selective alkylating agents” (J Med Chem, 2001).
The source made the active and inactive calls. The rule behind the calls is not given here.

Key:
LoVo [1] = assay: Dose required to inhibit cell growth was determined against LoVo cell line a human colon adenocarcinoma; NA= Not active represents IC50 >400 uM; format: functional, cell-based
Outline: (§1)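 Alamar Blue growth-inhibition assay. Cells ((1–5) × 10³ per well) were preincubated for 24 h, then exposed to increasing drug concentrations for 72 h at 37 °C. Alamar Blue (20%) was added and fluorescence read at ex 485 / em 590 nm. IC50 is the dose inhibiting growth by 50%. Means of ≥3 independent determinations.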

MDA-MB-231 [2] = assay: Dose required to inhibit cell growth was determined against MDA-MB-231 cell line of human non-hormone dependent breast carcinoma; format: functional, cell-based
Outline: (§2)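 Alamar Blue growth assay. (1–5) × 10^3 cells per well preincubated 24 h, then exposed to increasing drug concentrations for 72 h at 37 °C. Medium replaced with PBS containing 20% Alamar Blue, fluorescence read at 485/590 nm. IC50 is the dose inhibiting growth by 50%.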

MDA-MB-231 [3] = assay: Beta tubulin alkylation activity in MDA-MB-231 cells; format: functional, Homo sapiens; parameters: concentration or dose not given beside the values
Outline: (§3)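 MDA-MB-231 cells (~5 × 10^6), exponentially growing, exposed to 30 μM compound for 24 h at 37 °C. Lysed in Laemmli buffer, run on 10% SDS-PAGE, immunoblotted with anti-β-tubulin (TUB 2.1, 1:500) and peroxidase anti-mouse secondary, ECL detection. Normal and alkylated band densities integrated to give % alkylated β-tubulin. Representative of three experiments.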

L1210 = assay: Dose required to inhibit cell growth was determined against L1210 cell line of murine lymphocytotic leukemia; format: functional, cell-based; conditions: Mus musculus; outline: as §2
HT-29 [4] = assay: Dose required to inhibit cell growth was determined against HT-29 cell line of human adenocarcinoma; format: functional, cell-based; outline: as §2
K562 = assay: Dose required to inhibit cell growth was determined against K562 cell line of chronic myelogenous leukemia; format: functional, cell-based; conditions: Homo sapiens; outline: as §2
P388 [5] = assay: Dose required to inhibit cell growth was determined against P388D1 cell line of murine lymphocytotic leukemia; NA= Not active represents IC50 >400 uM; format: functional, cell-based; conditions: Mus musculus; outline: as §1
HT-29 [6] = assay: Dose required to inhibit cell growth was determined against HT-29 cell line of human adenocarcinoma; Not active represents IC50 >400 uM; format: functional, cell-based; outline: as §1
MDA-MB-231 [7] = assay: Dose required to inhibit cell growth was determined against MDA-MB-231 cell line of human non-hormone dependent breast carcinoma; Not active represents IC50 >400 uM; format: functional, cell-based; outline: as §1
CHO [8] = assay: Dose required to inhibit cell growth was determined against CHO cell line; Not active represents IC50 >400 uM; format: functional, cell-based; conditions: Cricetulus griseus; outline: as §1
[9] = Alkylating activity using 4-(4-nitrobenzyl)-pyridine(NBP) colorimetric assay
MDA-MB-231 [10] = assay: Beta tubulin alkylation activity in MDA-MB-231 cells; not determined; format: functional, Homo sapiens; outline: as §3
[11] = Alkylating activity by using 4-(4-nitrobenzyl)-pyridine(NBP) colorimetric assay
Outline: (§4)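 NBP colorimetric assay. Drug at 400 nmol/mL in ethanol was mixed with 10% NBP in ethanol and 50 mM sodium acetate pH 4.3, then heated at 80 °C for 60, 90, 120 or 150 min. Samples were chilled and basified with KOH/ethanol, and A570 was read against a drug-free blank. The alkylation rate (A570/min) is the slope of a linear regression of absorbance vs time. Mean ± SD of ≥3 independent experiments.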

P388 [12] = assay: Dose required to inhibit cell growth was determined against P388D1 cell line of murine lymphocytotic leukemia; format: functional, cell-based; conditions: Mus musculus; outline: as §2
LoVo [13] = assay: Dose to inhibit cell growth determined against LoVo cell line of human adenocarcinoma; format: functional, cell-based; outline: as §2
MDA-MB-231 [14] = assay: (§5) DNA damages caused in MDA-MB-231 cells after 2 hr exposure to a concentration of 400 uM; format: functional
Outline: (§6)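 Growing MDA-MB-231 cells held 2 h at 37 °C in medium with or without 400 μM compound. Cells washed in cold PBS and lysed in Tris/SDS/EDTA/deferoxamine/proteinase K buffer. DNA isolated by salting out, then 3'-end labeled by T4 DNA polymerase nucleotide exchange. Incorporated radioactivity measured by dot filtration, expressed as dCps exchanged/ng DNA. Means ± SD, ≥3 determinations.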

CHO [15] = assay: Dose required to inhibit cell growth was determined against CHO cell line; format: functional, cell-based; conditions: Cricetulus griseus; outline: as §2
MDA-MB-231 [16] = assay: DNA damages caused in MDA-MB-231 cells after 2 hr compound exposure to 400 uM concentration; format: functional, Homo sapiens; outline: as §6
[17] = Glutathione activity was measured after incubation with a conc. of 500 uM
Outline: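 Cell-free thiol assay. GSH 500 µM with 1 mM EDTA and 500 µM drug (from 2% ethanol solution) in 0.1 M phosphate buffer pH 7.4, 60 min at room temperature. DTNB (0.133 mM) was then added and A412 read. Reported as % of no-drug control, in triplicate.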

[18] = target: T1, Glutathione reductase, mitochondrial (Homo sapiens) (UniProt P00390); assay: Glutathione reductase activity was measured after incubation with a conc. of 500 uM; format: functional
T1 sequence (whole entry): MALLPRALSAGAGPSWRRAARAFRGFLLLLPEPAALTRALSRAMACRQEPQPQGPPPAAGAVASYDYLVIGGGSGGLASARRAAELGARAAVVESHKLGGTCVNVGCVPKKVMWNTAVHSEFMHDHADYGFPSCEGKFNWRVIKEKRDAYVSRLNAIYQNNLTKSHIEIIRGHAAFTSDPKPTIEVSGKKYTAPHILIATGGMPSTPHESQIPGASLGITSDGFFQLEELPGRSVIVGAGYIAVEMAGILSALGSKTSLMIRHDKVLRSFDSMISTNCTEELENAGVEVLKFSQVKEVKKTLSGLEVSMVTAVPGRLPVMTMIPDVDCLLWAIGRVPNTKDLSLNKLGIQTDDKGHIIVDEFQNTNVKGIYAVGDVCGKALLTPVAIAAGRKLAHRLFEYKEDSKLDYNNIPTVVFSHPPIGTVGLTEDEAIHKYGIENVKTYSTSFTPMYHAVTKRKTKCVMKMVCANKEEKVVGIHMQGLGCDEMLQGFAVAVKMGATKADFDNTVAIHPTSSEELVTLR
Outline: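 Purified glutathione reductase (0.016 U/mL) with 100 µM NADPH, 1 mM EDTA, 1 mg/mL BSA and 500 µM drug (from 2% ethanol solution) in 0.1 M phosphate pH 7.4, preincubated 60 min at 30 °C. GSSG was then added for 60 min at 30 °C. Activity is the […] over 3 min, as % of no-drug control, in triplicate.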

MDA-MB-231 [19] = assay: as §5; format: functional, Homo sapiens; outline: as §6
[20] = Alkylating activity by using 4-(4-nitrobenzyl)-pyridine (NBP) colorimetric assay; outline: as §4

SMILES | IC50 (MDA-MB-231 [2]) [µM] | Activity (MDA-MB-231 [3]) [%] | IC50 (L1210) [µM] | IC50 (HT-29 [4]) [µM] | IC50 (K562) [µM] | NA (MDA-MB-231 [7]) | NA (CHO [8]) | IC50 (P388 [12]) [µM] | IC50 (LoVo [13]) [µM] | IC50 (CHO [15]) [µM] | other results
O=C(NCCCl)Nc1ccccc1 | 140 | 0 | 57 | > 100 | > 100 |  |  |  |  |  | NA (LoVo [1]): inactive; NA (P388 [5]): inactive
CCNC(=O)Nc1ccc(C(C)C)cc1 |  |  | 35 |  | 142 | inactive | inactive |  |  |  | NA (HT-29 [6]): inactive
CCNC(=O)Nc1ccc(C(C)(C)C)cc1 |  |  |  | 83 | 84 | inactive | inactive |  |  |  | Activity [9]: 0.07; Activity (MDA-MB-231 [10]): 0
O=C(NCCCl)Nc1ccc2c(c1)CCC2 | 10 | 43 | 5 | 10 | 5.5 |  |  | 7.3 | 5.1 | 10 | Activity [11]: 3.5 A570 min-1; DNA damage (MDA-MB-231 [14]): 2.37 10e7 exchanged dCps (ng of DNA)
CC(C)(C)c1ccc(NC(=O)NCCCl)cc1 | 6.2 | 44 | 3 | 9.1 | 3.5 |  |  | 5.2 | 4.1 | 6.3 | Activity [11]: 3.1 A570 min-1; DNA damage (MDA-MB-231 [16]): 2.22 10e7 exchanged dCps (ng of DNA); Activity [17]: 100%; Activity [18]: 100%
CNC(=O)Nc1ccc(C(C)C)cc1 |  |  | 135 |  | 198 | inactive | inactive |  |  |  | NA (HT-29 [6]): inactive
O=C(O)CCCc1ccc(N(CCCl)CCCl)cc1 [CHLORAMBUCIL] | 80 |  | 3 | > 100 | 11 |  |  | 7 | 9 | 30 | DNA damage (MDA-MB-231 [19]): 12.7 10e7 exchanged dCps (ng of DNA); Activity [20]: 39 A570 min-1
